According to ChEMBL document CHEMBL2311305, “Antiproliferative potency of novel benzofuran-2-carboxamides on tumour cell lines: cell death mechanisms and determination of crystal structure” (Eur J Med Chem, 2013):
The source made the active and inactive calls. The rule behind the calls is not given here.

Experiments:
[1] = tested on: SW-620; test: Induction of mitotic catastrophe in human SW620 cells assessed as accumulation of G2/M phase cells at 5 to 10 uM after 24 to 48 hrs by PI-staining based flow cytometric analysis relative to control; type: functional, cell-based
[2] = tested on: SW-620; test: Induction of apoptosis in human SW620 cells assessed as caspase9 activation at 10 uM after 24 to 48 hrs by caspase protease assay; type: functional, cell-based
Summary of the method: (§1)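 Compound at 5 µM on SK-BR-3 and 10 µM on SW620. Cells harvested after 24 and 48 h, washed in PBS, lysed 10 min on ice, centrifuged. Lysate diluted to 3 mg/mL protein and mixed with DTT-containing reaction buffer and caspase-3, -8 or -9 substrate. Incubated 90 min at 37 °C in the dark. Absorbance read at 405 nm, duplicates, compared with untreated control.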

[3] = tested on: SW-620; test: Induction of apoptosis in human SW620 cells assessed as caspase8 activation at 10 uM after 24 to 48 hrs by caspase protease assay; type: functional, cell-based; summary of the method: as §1
[4] = tested on: SW-620; test: Induction of apoptosis in human SW620 cells assessed as caspase3 activation at 10 uM after 24 to 48 hrs by caspase protease assay; type: functional, cell-based; summary of the method: as §1
[5] = tested on: SW-620; test: Induction of cell cycle arrest in human SW620 cells assessed as G2/M phase cells at 10 uM after 48 hrs by PI-staining based flow cytometric analysis (reference value: 8.9 +/- 0.4%); type: functional
[6] = tested on: SW-620; test: Induction of cell cycle arrest in human SW620 cells assessed as S phase cells at 10 uM after 48 hrs by PI-staining based flow cytometric analysis (reference value: 39.9 +/- 0.5%); type: functional
[7] = tested on: SW-620; test: Induction of cell cycle arrest in human SW620 cells assessed as G2/M phase cells at 5 uM after 48 hrs by PI-staining based flow cytometric analysis (reference value: 8.9 +/- 0.4%); type: functional
[8] = tested on: SW-620; test: Induction of cell cycle arrest in human SW620 cells assessed as S phase cells at 5 uM after 48 hrs by PI-staining based flow cytometric analysis (reference value: 39.9 +/- 0.5%); type: functional
[9] = tested on: SW-620; test: Induction of cell cycle arrest in human SW620 cells assessed as G1 phase cells at 5 uM after 48 hrs by PI-staining based flow cytometric analysis (reference value: 51.1 +/- 2.5%); type: functional
[10] = tested on: SW-620; test: Induction of cell cycle arrest in human SW620 cells assessed as G1 phase cells at 10 uM after 48 hrs by PI-staining based flow cytometric analysis (reference value: 51.1 +/- 2.5%); type: functional
[11] = tested on: SW-620; test: Induction of cell cycle arrest in human SW620 cells assessed as subG1 phase cells at 10 uM after 48 hrs by PI-staining based flow cytometric analysis (reference value: 8.5 +/- 2.1%); type: functional
[12] = tested on: SW-620; test: Induction of cell cycle arrest in human SW620 cells assessed as subG1 phase cells at 5 uM after 48 hrs by PI-staining based flow cytometric analysis (reference value: 8.5 +/- 2.1%); type: functional
[13] = tested on: SW-620; test: Induction of cell cycle arrest in human SW620 cells assessed as G2/M phase cells at 10 uM after 24 hrs by PI-staining based flow cytometric analysis (reference value: 12.6 +/- 1%); type: functional
[14] = tested on: SW-620; test: Induction of cell cycle arrest in human SW620 cells assessed as G2/M phase cells at 5 uM after 24 hrs by PI-staining based flow cytometric analysis (reference value: 12.6 +/- 1%); type: functional
[15] = tested on: SW-620; test: Induction of cell cycle arrest in human SW620 cells assessed as S phase cells at 10 uM after 24 hrs by PI-staining based flow cytometric analysis (reference value: 41.1 +/- 0.8%); type: functional
[16] = tested on: SW-620; test: Induction of cell cycle arrest in human SW620 cells assessed as S phase cells at 5 uM after 24 hrs by PI-staining based flow cytometric analysis (reference value: 41.1 +/- 0.8%); type: functional
[17] = tested on: SW-620; test: Induction of cell cycle arrest in human SW620 cells assessed as G1 phase cells at 10 uM after 24 hrs by PI-staining based flow cytometric analysis (reference value: 46.3 +/- 1.8%); type: functional
[18] = tested on: SW-620; test: Induction of cell cycle arrest in human SW620 cells assessed as G1 phase cells at 5 uM after 24 hrs by PI-staining based flow cytometric analysis (reference value: 46.3 +/- 1.8%); type: functional
[19] = tested on: SW-620; test: Induction of cell cycle arrest in human SW620 cells assessed as subG1 phase cells at 10 uM after 24 hrs by PI-staining based flow cytometric analysis (reference value: 6.9 +/- 2.1%); type: functional
[20] = tested on: SW-620; test: Induction of cell cycle arrest in human SW620 cells assessed as subG1 phase cells at 5 uM after 24 hrs by PI-staining based flow cytometric analysis (reference value: 6.9 +/- 2.1%); type: functional
[21] = tested on: HeLa; test: Cytotoxicity against human HeLa cells after 72 hrs by MTT assay; type: functional, cell-based; details: Homo sapiens, HeLa, 72 h
Summary of the method: (§2)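 Cells seeded at 3000-6000 per well on day 0, according to cell line doubling time. Compound added in five 10-fold dilutions, 72-h incubation, then MTT colorimetric read-out. Absorbances converted to percentage growth by NCI formulae. IC50 obtained by linear regression between the concentrations bracketing PG 50; ">100" assigned when no concentration reaches it. Quadruplicate points, three independent experiments.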

[22] = tested on: MIA PaCa-2; test: Cytotoxicity against human MIAPaCa2 cells after 72 hrs by MTT assay; type: functional, cell-based; details: Homo sapiens, MIA PaCa-2, 72 h; summary of the method: as §2
[23] = tested on: WI-38; test: Cytotoxicity against human WI38 cells after 72 hrs by MTT assay; type: cell-based; details: Homo sapiens, WI-38, 72 h; summary of the method: as §2
[24] = tested on: SW-620; test: Cytotoxicity against human SW620 cells after 72 hrs by MTT assay; type: functional, cell-based; summary of the method: as §2
[25] = tested on: MCF7; test: Cytotoxicity against human MCF7 cells after 72 hrs by MTT assay; type: functional, cell-based; details: Homo sapiens, MCF7, 72 h; summary of the method: as §2
[26] = tested on: SK-BR-3; test: Cytotoxicity against human SKBR3 cells after 72 hrs by MTT assay; type: functional, cell-based; details: SK-BR-3, 72 h; summary of the method: as §2

With `Cl.O=C(Nc1ccc(C2=NCCN2)cc1)c1cc2ccccc2o1` the Activity [1] was “Active”, the Activity [2] was “inactive” and the Activity [3] was “inactive”. For the same molecule, the Activity [4] was “inactive”, the Activity [5] was 10.5% and the Activity [6] was 42.6%. For the same molecule, the Activity [7] was 8.3%, the Activity [8] was 40.7% and the Activity [9] was 46.8%. For the same molecule, the Activity [10] was 46.9%, the Activity [11] was 8.2% and the Activity [12] was 4.9%. It also gave an Activity [13] of 13.5%, an Activity [14] of 12.7% and an Activity [15] of 40.9%. It also gave an Activity [16] of 43.9%, an Activity [17] of 45.7% and an Activity [18] of 43.4%. For the same molecule, the Activity [19] was 10.4%, the Activity [20] was 7.1% and the IC50 [21] was 27.5 µM. The IC50 [22] was 31.5 µM, the IC50 [23] was 23.3 µM and the Activity [24] was “Dose-dependent effect”. The IC50 ([24]; Homo sapiens, SW-620, 72 h) was 6.4 µM, the IC50 [25] was 26.2 µM and the IC50 [26] was 40.5 µM.
